Reference: ChEMBL document CHEMBL3272319, “Alkyl streptozotocin analogues with improved biological activities” (J Med Chem, 1976)

Experiments:
[1] = tested on: L1210; assay: Antitumor activity against mouse L1210 cells allografted in ip dosed BDF1 mouse assessed as 30% increase in host lifespan administered for qd for 5 days; type: functional
[2] = (§1) Acute toxicity in ip dosed JCL-ICR mouse assessed as animal death; type: organism-based; details: JCL-ICR, in vivo
How it was run: (§2)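 Groups of ten female JCL-ICR mice given single ip dose in physiological saline; deaths followed over 7 days; LD50 (and LD10) derived by Litchfield–Wilcoxon method.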

[3] = tested on: Mus musculus; assay: as §1; type: organism-based; details: in vivo; how it was run: as §2
[4] = tested on: L1210; assay: Antitumor activity against mouse L1210 cells allografted in BDF1 mouse assessed as increase in host lifespan at 50 mg/kg, ip qd for 5 days relative to control; type: functional; details: 120 h, route intraperitoneal
How it was run: (§3)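 L1210 (1 × 10^5 cells) implanted into BDF1 mice, six per group; compound in saline ip once daily days 1-5; effect read as % increase in life span, ILS = [(treated life span/control life span) − 1] × 100.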

[5] = tested on: Rattus norvegicus; assay: Diabetogenic activity in Wistar rat assessed as increase in blood sugar level at 30 to 120 mg/kg, ip qd for 1 month measured 24 hrs last drug dosage by glucose oxidase method; type: ADME, organism-based; design: dose 30-120 mg/kg, route intraperitoneal; details: in vivo
How it was run: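 Male Wistar rats, about 150 g, five per group. Drug in physiological saline given ip qd on days 1–30. Blood drawn 24 h after the last dose. Sugar measured by glucose oxidase.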

[6] = Ratio of compound LD50 to streptozotocin LD50 for JCL-ICR mouse; type: ADME, organism-based; details: in vivo
[7] = Acute toxicity in iv dosed dog; type: organism-based, Canis lupus familiaris; details: in vivo
[8] = tested on: Mus musculus; assay: Toxicity in BDF1 mouse allografted with mouse L1210 cells assessed as mortality at 50 mg/kg, ip qd for 5 days; type: organism-based; design: dose 50 mg/kg, route intraperitoneal; details: in vivo, 120 h; how it was run: as §3
[9] = tested on: Rattus norvegicus; assay: Diabetogenic activity in Wistar rat assessed as increase in blood sugar level at 68 mg/kg, iv administered as single dose by glucose oxidase method; type: ADME, organism-based; design: dose 68 mg/kg, route intravenous; details: in vivo
How it was run: (§4)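 Male Wistar rats, about 200 g, five per group, fasted 16 h. Single iv dose into the femoral vein in physiological saline, equimolar across compounds. Caudal-vein blood sampled at set times over 24 h. Sugar measured by glucose oxidase.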

[10] = tested on: Mus musculus; assay: Toxicity in ICR mouse allografted with mouse S180A assessed as mortality at 25 mg/kg, ip qd for 5 days; type: organism-based; design: dose 25 mg/kg, route intraperitoneal; details: in vivo, 120 h
How it was run: (§5)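 Ascites Sarcoma 180 (1 × 10^7 cells) implanted into ICR mice, six per group; compound in saline ip once daily days 1-5; sacrifice on day 7; total packed cell volume (ascites volume × PCV) compared with controls as T/C %; mortality recorded.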

[11] = tested on: Escherichia coli; assay: Antibacterial activity against Escherichia coli NIHJ JC-2 assessed as growth inhibition after 18 hrs by broth dilution method; type: functional; details: NIHJ JC-2, 18 h
How it was run: (§6)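 Twofold serial dilutions in heart infusion broth. Inoculum was a 24-h heart infusion broth culture diluted 100-fold in physiological saline. Tubes incubated 30 °C for 18 h; the table footnote gives 32 °C for 24 h. MIC in µg/ml is the lowest level giving complete growth inhibition.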

[12] = tested on: Shigella sonnei; assay: Antibacterial activity against Shigella sonnei assessed as growth inhibition after 18 hrs by broth dilution method; type: functional; how it was run: as §6
[13] = tested on: Salmonella typhi; assay: Antibacterial activity against Salmonella typhi IFM 3020 assessed as growth inhibition after 18 hrs by broth dilution method; type: functional, Salmonella enterica subsp. enterica serovar Typhi; details: Salmonella enterica, IFM 3020, 18 h
How it was run: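 Twofold serial dilutions in heart infusion broth; inoculum from 24 h heart infusion broth culture diluted 100-fold in physiological saline; tubes incubated 30 °C for 18 h; MIC (µg/ml) = lowest level giving complete growth inhibition.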

[14] = tested on: Klebsiella pneumoniae; assay: Antibacterial activity against Klebsiella pneumoniae ATCC 10031 assessed as growth inhibition after 18 hrs by broth dilution method; type: functional; details: ATCC 10031, 18 h; how it was run: as §6
[15] = tested on: Pseudomonas fluorescens; assay: Antibacterial activity against Pseudomonas fluorescens NIHJ B-254 assessed as growth inhibition after 18 hrs by broth dilution method; type: functional; details: NIHJ B-254, 18 h; how it was run: as §6
[16] = tested on: Mus musculus; assay: Toxicity in ICR mouse allografted with mouse EAC assessed as mortality at 150 mg/kg, ip qd for 5 days; type: organism-based; design: dose 150 mg/kg, route intraperitoneal; details: in vivo, 120 h
How it was run: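 Ehrlich ascites carcinoma (1 × 10^7 cells) implanted into ICR mice, six per group; compound ip daily for 5 days; mice sacrificed day 7; tumour burden as total packed cell volume (ascites volume × PCV), T/C % vs controls; mortality recorded.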

[17] = tested on: Staphylococcus aureus; assay: Antibacterial activity against Staphylococcus aureus FDA 209P JC-1 assessed as growth inhibition after 18 hrs by broth dilution method; type: functional; details: FDA 209P JC-1, 18 h; how it was run: as §6
[18] = Acute toxicity in iv dosed mouse; type: organism-based; details: in vivo
[19] = Therapeutic index, ratio of LD10 for JCL-ICR mouse to ED90 for mouse S180A cells allografted in ICR mouse; details: read-out: TI
[20] = tested on: Proteus vulgaris; assay: Antibacterial activity against Proteus vulgaris AHU 1469 assessed as growth inhibition after 18 hrs by broth dilution method; type: functional; details: AHU 1469, 18 h; how it was run: as §6
[21] = tested on: Bacillus subtilis; assay: Antibacterial activity against Bacillus subtilis ATCC 6633 assessed as growth inhibition after 18 hrs by broth dilution method; type: functional; details: ATCC 6633, 18 h; how it was run: as §6
[22] = tested on: Mus musculus; assay: Ratio of compound LD10 to streptozotocin LD10 for JCL-ICR mouse; type: ADME, organism-based; details: in vivo
[23] = tested on: Micrococcus luteus; assay: Antibacterial activity against Sarcina lutea ATCC 9341 assessed as growth inhibition after 18 hrs by broth dilution method; type: functional; details: ATCC 9341, 18 h; how it was run: as §6
[24] = tested on: Ehrlich; assay: Antitumor activity against mouse EAC allografted in ICR mouse assessed as tumor growth at 150 mg/kg, ip qd for 5 days measured on day 7 relative to control; type: functional; details: route intraperitoneal
How it was run: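 Ehrlich ascites carcinoma (1 × 10^7 cells) implanted into ICR mice, six per group. Drug in saline ip, qd days 1–5. Mice killed day 7. Total packed cell volume = ascites volume × % packed cell volume; T/C % = TPCV treated/control × 100. Activity graded from T/C.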

[25] = tested on: Enterococcus faecalis; assay: Antibacterial activity against Streptococcus faecalis ATCC 10541 assessed as growth inhibition after 18 hrs by broth dilution method; type: functional; details: ATCC 10541, 18 h; how it was run: as §6
[26] = Antitumor activity against mouse S180A cells allografted in ip dosed ICR mouse administered qd for 5 days; type: functional; details: 120 h
How it was run: (§7)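 Ascites Sarcoma 180 (1 × 10^7 cells) implanted into ICR mice, six animals per group. Five daily ip injections in saline (days 1–5). Sacrificed day 7. T/C % computed from total packed cell volume (ascites volume × PCV) vs controls. Grades: 100-66 = -, 65-41 = +, 40-11 = ++, 10-0 = +++.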

[27] = tested on: Mus musculus; assay: Toxicity in ip dosed BDF1 mouse allografted with mouse L1210 cells assessed as optimal dose required for mortality administered qd for 5 days; type: organism-based; details: in vivo, 120 h
[28] = Antitumor activity against mouse S180A allografted in ICR mouse assessed as tumor growth at 25 mg/kg, ip qd for 5 days measured on day 7 relative to control; type: functional; details: route intraperitoneal; how it was run: as §7
[29] = Antitumor activity against mouse S180A allografted in ICR mouse assessed as tumor growth at 100 mg/kg, ip qd for 5 days measured on day 7 relative to control; type: functional; details: route intraperitoneal; how it was run: as §7
[30] = tested on: Rattus norvegicus; assay: Diabetogenic activity in iv dosed Wistar rat assessed as increase in blood sugar level administered as single dose by glucose oxidase method; type: ADME, organism-based; details: in vivo; how it was run: as §4
[31] = tested on: Mus musculus; assay: Toxicity in ICR mouse allografted with mouse S180A assessed as mortality at 100 mg/kg, ip qd for 5 days; type: organism-based; design: dose 100 mg/kg, route intraperitoneal; details: in vivo, 120 h; how it was run: as §5

SMILES | LD50 [2] [mg/kg] | LD10 [3] [mg/kg] | ILS at 50 mg/kg [4] [%] | selectivity ratio [6] | Activity [8] | MIC [11] [µg/mL] | MIC [12] [µg/mL] | MIC [13] [µg/mL] | MIC [14] [µg/mL] | MIC [15] [µg/mL] | MIC [17] [µg/mL] | MIC [20] [µg/mL] | MIC [21] [µg/mL] | Ratio [22] | MIC [23] [µg/mL] | MIC [25] [µg/mL] | also measured
CO[C@@H]1O[C@H](CO)[C@@H](O)[C@H](O)[C@H]1NC(=O)N(C)N=O | 1700 | 800 | 40 | 2 | Non-toxic | > 1000 | > 1000 | > 1000 | > 1000 | > 1000 | > 1000 | > 1000 | > 1000 | 2 | > 1000 | > 1000 | Activity [1]: 33 mg/kg/day; Activity [5]: Non-toxic; LD50 [7]: 400 mg/kg; Activity [9]: Non-toxic; Activity [10]: Non-toxic; Activity [16]: Non-toxic; LD50 [18]: 1620 mg/kg; selectivity ratio [19]: 16; T/C [24]: 1%; ED90 [26]: 50 mg/kg/day; Activity [27]: 400 mg/kg/day; T/C [28]: 22%
CCN(N=O)C(=O)N[C@H]1[C@H](OC)O[C@H](CO)[C@@H](O)[C@@H]1O | 1700 | 1380 | 14 | 2 | Non-toxic | > 1000 | > 1000 | > 1000 | > 1000 | > 1000 | > 1000 | > 1000 | > 1000 | 2 | > 1000 | > 1000 | T/C [29]: 65%; Activity [30]: Non-toxic; Activity [31]: Non-toxic
